The source of these data is ChEMBL document CHEMBL1157506, “Synthesis and pharmacological characterization of chiral pyrrolidinylfuran derivatives: the discovery of new functionally selective muscarinic agonists” (J Med Chem, 2008).

A short description of test [1]: Antagonist activity at muscarinic M3 receptor in guinea pig ileum assessed as effect on tissue tension changes. The format is functional, Cavia porcellus. Put shortly:
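Guinea pig ileum with isotonic recording of tension changes and 30 min equilibration. Dose-response curves to arecaidine propargyl ester taken at 30 min intervals; the first is discarded and the second serves as control. Responses are expressed as % of the maximal control-curve response, with parallel tissues given only the reference agonist to check sensitivity.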

The target of test [2] is T1, Muscarinic acetylcholine receptor M5 (Homo sapiens, UniProt P08912).
T1 sequence (P08912 whole entry): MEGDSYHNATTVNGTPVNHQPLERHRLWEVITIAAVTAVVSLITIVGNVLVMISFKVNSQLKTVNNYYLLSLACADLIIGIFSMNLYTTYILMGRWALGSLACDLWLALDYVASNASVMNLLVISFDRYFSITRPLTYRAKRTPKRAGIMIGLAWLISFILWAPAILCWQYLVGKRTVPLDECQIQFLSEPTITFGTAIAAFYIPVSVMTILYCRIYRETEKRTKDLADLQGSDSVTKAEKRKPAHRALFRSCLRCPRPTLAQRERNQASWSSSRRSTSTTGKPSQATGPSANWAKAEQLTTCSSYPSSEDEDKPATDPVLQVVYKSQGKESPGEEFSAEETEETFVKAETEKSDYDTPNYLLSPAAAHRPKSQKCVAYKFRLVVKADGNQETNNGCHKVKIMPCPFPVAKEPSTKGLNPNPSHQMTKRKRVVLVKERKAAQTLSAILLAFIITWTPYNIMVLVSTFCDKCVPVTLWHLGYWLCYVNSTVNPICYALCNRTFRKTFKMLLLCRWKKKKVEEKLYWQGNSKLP
Put plainly: Displacement of [3H]NMS from human muscarinic M5 receptor expressed in CHO cells by liquid scintillation counter. It is filed as cell-based. Put shortly:
(§1)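 Membrane protein was 70 µg/mL for hm2, 50 µg/mL for hm4 and 25 µg/mL for hm5. Incubation was 120 min at room temperature in 25 mM sodium phosphate with 5 mM MgCl2, pH 7.4. GF/C filtration and scintillation counting followed; duplicates.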

Test [3] can be described thus: Antagonist activity at muscarinic M1/M4 receptor in New Zealanda white rabbit vas deferens assessed as effect on isometric tissue contraction. It is filed as functional, Oryctolagus cuniculus. Put shortly:
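Rabbit vas deferens bathed at 30 °C with 10^-6 M yohimbine and 10^-8 M tripitramine to block α2-adrenoceptors and M2 receptors. Electrically stimulated with square-wave pulses (0.1 ms, 2 Hz, 10-15 V) and equilibrated 1 h. Isometric contractions recorded during a cumulative dose-response curve to McN-A-343. Responses are expressed as % of maximal control-curve response, with parallel reference-agonist-only tissues run.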

For test [4], the target named is T2, Muscarinic acetylcholine receptor M1 (Homo sapiens, UniProt P11229).
T2 sequence (P11229 whole entry): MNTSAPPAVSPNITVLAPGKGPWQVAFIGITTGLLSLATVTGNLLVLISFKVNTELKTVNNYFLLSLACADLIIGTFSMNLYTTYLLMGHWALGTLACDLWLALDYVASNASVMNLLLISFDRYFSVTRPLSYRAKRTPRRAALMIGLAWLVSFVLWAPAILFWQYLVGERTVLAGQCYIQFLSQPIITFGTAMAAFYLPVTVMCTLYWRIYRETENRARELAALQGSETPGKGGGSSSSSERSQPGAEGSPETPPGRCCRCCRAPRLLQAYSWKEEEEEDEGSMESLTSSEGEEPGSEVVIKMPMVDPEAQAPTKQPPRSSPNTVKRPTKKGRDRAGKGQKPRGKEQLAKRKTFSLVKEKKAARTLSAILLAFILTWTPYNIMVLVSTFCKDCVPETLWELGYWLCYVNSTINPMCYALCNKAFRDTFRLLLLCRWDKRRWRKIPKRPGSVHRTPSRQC
Put plainly: Displacement of [3H]NMS from human muscarinic M1 receptor expressed in CHO cells by liquid scintillation counter. The format is cell-based.

A short description of test [5]: Agonist activity at muscarinic M2 receptor in guinea pig atrium assessed as effect on inotropic activity. The format is functional, Cavia porcellus, Cardiac atrium. The essentials:
(§2)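 Left atria in PSS at 30 °C, paced via platinum electrodes (1 ms, 1 Hz, 5-10 V). Inotropic force recorded isometrically after 2 h equilibration. A cumulative APE reference curve was obtained, then cumulative agonist curves. Responses are expressed as % of the control maximal response.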

Test [6] deals with T3, Muscarinic acetylcholine receptor M2 (Homo sapiens, UniProt P08172).
T3 sequence (P08172 whole entry): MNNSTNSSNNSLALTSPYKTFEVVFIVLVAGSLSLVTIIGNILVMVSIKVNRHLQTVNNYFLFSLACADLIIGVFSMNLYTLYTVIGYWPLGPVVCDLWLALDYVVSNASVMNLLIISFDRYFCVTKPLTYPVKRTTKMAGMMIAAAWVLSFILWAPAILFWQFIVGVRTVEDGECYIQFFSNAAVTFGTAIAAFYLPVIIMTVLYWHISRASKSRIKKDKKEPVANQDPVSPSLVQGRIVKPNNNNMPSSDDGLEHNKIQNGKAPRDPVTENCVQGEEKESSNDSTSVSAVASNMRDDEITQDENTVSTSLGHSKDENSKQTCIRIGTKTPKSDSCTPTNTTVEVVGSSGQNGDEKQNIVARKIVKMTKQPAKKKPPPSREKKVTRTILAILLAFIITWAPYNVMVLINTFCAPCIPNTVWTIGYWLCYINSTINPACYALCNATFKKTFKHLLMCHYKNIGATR
In words: Displacement of [3H]NMS from human muscarinic M2 receptor expressed in CHO cells by liquid scintillation counter. The format is cell-based. The essentials:
as §1

The target of test [7] is T4, Muscarinic acetylcholine receptor M4 (Homo sapiens, UniProt P08173).
T4 sequence (P08173 whole entry): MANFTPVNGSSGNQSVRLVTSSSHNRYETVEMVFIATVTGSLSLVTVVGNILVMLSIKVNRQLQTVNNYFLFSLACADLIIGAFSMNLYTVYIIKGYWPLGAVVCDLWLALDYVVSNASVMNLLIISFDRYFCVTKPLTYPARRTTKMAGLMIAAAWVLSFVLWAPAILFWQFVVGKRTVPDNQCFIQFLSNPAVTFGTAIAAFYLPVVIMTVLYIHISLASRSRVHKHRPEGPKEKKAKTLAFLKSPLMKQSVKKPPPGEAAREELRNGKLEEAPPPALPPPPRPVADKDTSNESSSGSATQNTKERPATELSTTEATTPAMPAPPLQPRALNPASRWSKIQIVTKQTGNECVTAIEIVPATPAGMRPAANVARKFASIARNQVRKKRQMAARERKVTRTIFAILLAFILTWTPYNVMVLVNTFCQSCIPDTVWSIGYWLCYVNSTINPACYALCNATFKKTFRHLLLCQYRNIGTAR
Put plainly: Displacement of [3H]NMS from human muscarinic M4 receptor expressed in CHO cells by liquid scintillation counter. It is filed as cell-based. Put shortly: as §1

A short description of test [8]: Antagonist activity at muscarinic M1/M4 receptor in guinea pig lung assessed as effect on tissue contraction. It is filed as functional, Cavia porcellus.
The species named for test [9] is Cavia porcellus. In words: Intrinsic activity at muscarinic M2 receptor in guinea pig atrium assessed as effect on inotropic activity relative to control. The conditions noted are these: Cardiac atrium. It is filed as tissue-based. Put shortly: as §2
Test [10] has as its target Muscarinic acetylcholine receptor M3 (Homo sapiens, UniProt P20309). Put plainly: Displacement of [3H]NMS from human muscarinic M3 receptor expressed in CHO cells by liquid scintillation counter. It is filed as cell-based.
The species named for test [11] is Oryctolagus cuniculus. In words: Intrinsic activity at muscarinic M1/M4 receptor in New Zealanda white rabbit vas deferens assessed as effect on isometric tissue contraction relative to control. It is filed as tissue-based. The essentials: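 Vas deferens in solution with 10^-6 M yohimbine and 10^-8 M tripitramine at 30 °C, field-stimulated (0.1 ms, 2 Hz, 10-15 V). Contractions recorded isometrically after 1 h equilibration. A cumulative McN-A-343 reference curve was built, then cumulative curves to the test agonist. Responses are expressed as % of the control curve's maximum. Parallel reference-only tissues served as sensitivity checks.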

The species named for test [12] is Cavia porcellus. Put plainly: Intrinsic activity at muscarinic M1/M4 receptor in guinea pig lung assessed as effect on tissue contraction relative to control.
Test [13] is described as follows: Agonist activity at muscarinic M3 receptor in guinea pig ileum assessed as effect on tissue tension changes. It is filed as functional, Cavia porcellus. Put shortly: (§3)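 Ileum tension changes recorded isotonically after 30 min equilibration. APE curves were run at 30 min intervals; the first was discarded and the second was taken as control. Cumulative agonist curves followed, with responses expressed as % of the control maximum. Parallel reference-only tissues served as sensitivity checks.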

Test [14] in a line: Agonist activity at muscarinic M1/M4 receptor in guinea pig lung assessed as effect on tissue contraction. It is filed as functional, Cavia porcellus.
The species entered for test [15] is Cavia porcellus. In words: Intrinsic activity at muscarinic M3 receptor in guinea pig ileum assessed as effect on tissue tension changes relative to control. The format is tissue-based. The essentials:
as §3

Bounds are passed on as bounds.

Muscarinic acetylcholine receptor M3, sequence (P20309 whole entry): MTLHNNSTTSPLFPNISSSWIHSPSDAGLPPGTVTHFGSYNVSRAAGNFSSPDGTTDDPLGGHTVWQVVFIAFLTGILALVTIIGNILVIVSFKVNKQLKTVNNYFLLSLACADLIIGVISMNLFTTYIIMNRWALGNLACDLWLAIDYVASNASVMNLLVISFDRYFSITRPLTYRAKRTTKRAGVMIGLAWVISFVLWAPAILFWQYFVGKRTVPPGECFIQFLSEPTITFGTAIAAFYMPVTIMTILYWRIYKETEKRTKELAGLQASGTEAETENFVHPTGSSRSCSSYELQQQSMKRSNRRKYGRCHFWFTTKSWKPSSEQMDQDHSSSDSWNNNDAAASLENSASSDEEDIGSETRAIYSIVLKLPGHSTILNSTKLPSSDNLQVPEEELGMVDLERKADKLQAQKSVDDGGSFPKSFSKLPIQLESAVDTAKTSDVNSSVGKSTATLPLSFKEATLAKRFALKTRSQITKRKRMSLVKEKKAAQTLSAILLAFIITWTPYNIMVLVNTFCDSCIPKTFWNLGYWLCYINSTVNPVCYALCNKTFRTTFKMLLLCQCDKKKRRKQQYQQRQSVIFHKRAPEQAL

Turning to `Cc1ccc([C@@H]2CCCN2C)o1`, the pKb in test [1], in test [3] and in test [8] was less than 5 throughout. Further, the Ki in test [2] was 39.8 µM; in test [4] it was 36.3 µM; in test [6], 15.8 µM; in test [7], 47.9 µM; in test [10], 33.1 µM. Also, the pD2 in test [5] is reported as 6.6. Further, in test [9], the Intrinsic activity amounted to 0.47.

As to `Cc1ccc(C2CCCN2C)o1` (racemic), the pKb in test [1] and in [8] was less than 5 each time. The Ki in [2] is 21.9 µM; in test [4] it was 26.9 µM; in [6], 14.5 µM; in test [7], 24.5 µM; in test [10] it was 22.9 µM. Moreover, in test [5], the pD2 amounted to 6.31. Also, the Intrinsic activity in test [9] is 0.37.

In the case of `Cc1ccc([C@@H]2CCC[N+]2(C)C)o1.[I-]`, the pKb in test [1] is listed as 7.82; in [3] it was 5.9; in [8], 5.96. Further, the Ki is 3.63 µM in test [2]; 5.62 µM in test [4]; 1.66 µM in test [6]; 5.13 µM in test [7]; 2.69 µM in test [10]. Further, the pD2 in test [5] worked out at 7.49. Further, the Intrinsic activity in test [9] came to 0.42.

Regarding `CN1CCCC1c1ccco1` (racemic), the Intrinsic activity was determined as 0.22 in test [11], 0.25 in [12], 0.4 in test [9] and 0.35 in test [15]. Besides, the Ki in [2] is 44.7 µM; in test [4], 33.1 µM; in test [6], 41.7 µM; in test [7], 69.2 µM; in [10] it was 44.7 µM. Further, the pD2 worked out at 7.25 in test [5], 5.7 in [13] and 6.87 in test [14].

With `Cc1ccc([C@H]2CCCN2)o1`, the Intrinsic activity in test [11] was 1; in test [12], 0.32; in [15], 1. For the same molecule, the Ki in test [2] is 15.8 µM; in test [4], 14.5 µM; in test [6], 3.24 µM; in test [7] it was 29.5 µM; in [10], 12 µM. Besides, the pD2 in test [5] stood at 6.71; in [13], 6.16; in test [14] it was 5.45. The A50 in test [9] was 1.

With `CN1CCC[C@H]1c1ccco1`, the Intrinsic activity in test [11] was 0.3; in test [12], 0.33; in test [9], 0.65; in [15], 0.37. In addition, the Ki in [2] is 63.1 µM; in test [4], 43.7 µM; in [6], 30.9 µM; in [7], 56.2 µM; in test [10], 52.5 µM. The pD2 in test [5] amounted to 6.82; in test [13], 5.83; in [14] it was 6.72.

On to `Cc1ccc([C@H]2CCC[N+]2(C)C)o1.[I-]`, for which the inhibitory constant (Ki) is 9.55 µM in test [2]; 13.8 µM in [4]; 2.69 µM in [6]; 13.8 µM in [7]; 7.76 µM in test [10]. Further, the pKb in test [3] was 5.67; in [8] it was less than 5. For the same molecule, the pD2 turned out to be 7.66 in test [5] and 7.1 in test [13]. For the same molecule, the Intrinsic activity in test [9] came out at 0.44; in test [15], 0.26.

As for `C#CCOC(=O)C1=CCCN(C)C1` [ARECAIDINE PROPARGYL ESTER], the Intrinsic activity in test [11], in [12], in test [9] and in test [15] was 1 in each case. Besides, the pD2 is 8.67 in test [5], 7.64 in test [13] and 5.56 in test [14].
